{
  "source": "PubChem BioAssay AID617",
  "about": "(SRMLSC, 2007)",
  "data": [
    {"system": "E. coli BW25113 ΔtolC growth inhibition, OD615", "assay": "E. coli ΔtolC antibacterial growth inhibition – strain BW25113 ΔtolC::kan, dose response (AID 617)", "how_it_was_run": "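System – E. coli BW25113 ΔtolC::kan bacteria · Input – inoculum from 1:1000-diluted 1.5 h subculture · Buffer or medium – LB plus kanamycin · Compound – serial dilution series of compound · Timing – bacterial growth with compound for 20 h, 37 °C · Measured by – OD615 · Read-out basis – growth-inhibition IC50 from four-parameter logistic curve, bounds set to 0% and 100% · Benchmarks – chloramphenicol 30 µM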", "units": {"IC50": "µM"}, "values": [
      {"smiles": "CCC(Oc1ccccc1)C(=O)Nc1nnc(C(F)(F)F)s1", "note": "(configuration not stated)", "IC50": 9.18},
      {"smiles": "COC(=O)c1cc(CSc2nc3ccc(C)cc3[nH]2)oc1C", "IC50": 13.8},
      {"smiles": "Cc1ccc2[nH]c(=O)c(CN(Cc3ccc4c(c3)OCO4)Cc3nnnn3C3CCCC3)cc2c1", "IC50": 42.3},
      {"smiles": "CC1=C(C(=O)OC2CCCCCCC2)C(c2cccc(O)c2)NC(=O)N1", "note": "(configuration not stated)", "IC50": 12.3},
      {"smiles": "COC(=O)c1ccc(O)c(Sc2cc(C(=O)OC)ccc2O)c1", "IC50": 1.91},
      {"smiles": "CCOC(=O)C1CCN(c2nc3cc(OC)ccc3cc2C#N)CC1", "IC50": 14.9},
      {"smiles": "O=S(=O)(NCCSc1ccc(Cl)cc1)c1ccc2c(c1)OCCO2", "IC50": 8.89},
      {"smiles": "COc1ccc(/C=N/n2c(SC)nnc2-c2ccccc2)cc1C", "IC50": 16.5},
      {"smiles": "Cc1cc(-c2ccco2)c(C#N)c2nc3ccccc3n12", "IC50": 9.09},
      {"smiles": "COc1ccccc1N1CCN(C(c2ccccc2Cl)c2nnnn2C(C)(C)C)CC1", "note": "(configuration not stated)", "IC50": 27.6},
      {"smiles": "Cc1ccc(S(=O)(=O)N(Cc2ccccc2)Cc2ccco2)cc1", "IC50": 10.8},
      {"smiles": "COc1ccc2c(c1)OC(O)(C(F)(F)C(F)F)CC2=O", "note": "(configuration not stated)", "IC50": 7.68},
      {"smiles": "CCOc1ccc(NS(=O)(=O)c2ccc(SC)cc2)cc1", "IC50": 6.84},
      {"smiles": "O=C(Nc1ccc(Cl)c(C(F)(F)F)c1)c1ccco1", "IC50": 7.46},
      {"smiles": "O=c1c2ccccc2nc(SCc2cn3ccsc3n2)n1-c1ccccc1F", "IC50": 23.3},
      {"smiles": "O=C(Nc1sc2c(c1C(=O)O)CCC2)c1cccs1", "IC50": 13.8},
      {"smiles": "COC(=O)c1[nH]c2ccc(C)cc2c1NS(=O)(=O)c1ccc(F)cc1", "IC50": 6.58},
      {"smiles": "O=C(NC1CCCCCCC1)c1ccccc1O", "IC50": 9.01},
      {"smiles": "Clc1ccccc1OCc1nnc(-c2ccccc2Br)o1", "IC50": 12.4},
      {"smiles": "COc1ccc(C(C)(C)C)cc1NC(=O)Nc1ccc2c(c1)OCO2", "IC50": 5.28},
      {"smiles": "OCCN(CCO)c1nc(N2CCCCC2)c2nc(N(CCO)CCO)nc(N3CCCCC3)c2n1", "IC50": 1.38},
      {"smiles": "S=C(c1ccc(-c2ccc(Cl)c(Cl)c2)o1)N1CCOCC1", "IC50": 11.2},
      {"smiles": "O=c1c(-c2nc3ccccc3o2)c2oc3ccccc3n2c2ccccc12", "IC50": 17.6},
      {"smiles": "COc1ccc(CN(C(=O)CN2C(=O)C(C)Oc3ccccc32)C2CCCC2)c(OC)c1", "note": "(configuration not stated)", "IC50": 28.1},
      {"smiles": "OC1(c2cccc(C(F)(F)F)c2)CCN(c2ncnc3c2[nH]c2ccc(F)cc23)CC1", "IC50": 1.58},
      {"smiles": "N#Cc1nc(COc2ccccc2F)oc1NCCc1ccccc1", "IC50": 16.7},
      {"smiles": "Cc1cccn2c(=O)c3c(nc12)N1CCC(Cc2ccccc2)CC1C1(C3)C(=O)N(C)C(=O)N(C)C1=O", "note": "(configuration not stated)", "IC50": 17.7},
      {"smiles": "COc1cccc(-c2cc(C(F)(F)F)nc(N3CCOCC3)n2)c1", "IC50": 16.5},
      {"smiles": "Cc1csc(NC(=O)C2CCCN(S(=O)(=O)c3ccc(Br)s3)C2)n1", "note": "(configuration not stated)", "IC50": 12.2},
      {"smiles": "COc1ccc(/C(O)=C2\\C(=O)C(=O)N(CC3CCCO3)C2c2cc(OC)ccc2OC)cc1", "note": "(configuration not stated)", "IC50": 11.8},
      {"smiles": "CN(c1ccccc1C(=O)Nc1ccc(S(=O)(=O)N2CCCCC2)cc1)S(C)(=O)=O", "IC50": 7.39},
      {"smiles": "COc1ccccc1N1CCN(C(=O)c2cc(-c3ccc(C)cc3)on2)CC1", "IC50": 7.85},
      {"smiles": "CC1CCCc2sc3nc(NCc4ccco4)n4ncnc4c3c21", "note": "(configuration not stated)", "IC50": 11.6},
      {"smiles": "COc1ccccc1N1CCN(c2nc(C)nc3c2oc2ccccc23)CC1", "IC50": 11.4},
      {"smiles": "Cc1ccc(Cl)cc1N1CCN(C(=O)c2ccc(NS(=O)(=O)c3c(C)noc3C)cc2)CC1", "IC50": 29.4},
      {"smiles": "O=C(CCn1c(=O)oc2ccccc21)N1CCN(C(c2ccccc2)c2ccccc2)CC1", "IC50": 29},
      {"smiles": "CCCc1ccc(OCc2ccc(C(=O)N3CCN(c4ccccn4)CC3)o2)c(OC)c1", "IC50": 7.15},
      {"smiles": "Cc1cc(=O)[nH]c(SCC(=O)Nc2nc(-c3ccccc3)cs2)n1", "IC50": 4.48},
      {"smiles": "O=C(Nc1nc(-c2cccs2)cs1)c1ccc(Cl)s1", "IC50": 26.3},
      {"smiles": "COc1cccc(-c2cc(C(=O)N3CCc4ccccc4C3)no2)c1", "IC50": 8.69},
      {"smiles": "Clc1ccc(OCCCc2nc(-c3cccnc3)no2)c(Cl)c1", "IC50": 17.2},
      {"smiles": "Cc1nn(Cc2ccc(Cl)cc2)c(C)c1NC(=O)c1noc2c1CCCCC2", "IC50": 13.4},
      {"smiles": "Cc1nnc(SC(=O)N2c3ccccc3Sc3ccccc32)s1", "IC50": 14.6},
      {"smiles": "O=C(Nc1nnc(-c2ccc3c(c2)OCCO3)o1)c1ccc(Cc2ccccc2)cc1", "IC50": 3.26},
      {"smiles": "O=C(COc1ccccc1)Nc1nnc(-c2ccc(Cl)s2)o1", "IC50": 1.86},
      {"smiles": "CCOc1cc(-c2c(C#N)c(N)nc3c2CCCC3C)ccc1O", "note": "(configuration not stated)", "IC50": 6.26},
      {"smiles": "CCCN(CCC)c1nc2ccccc2nc1C(C#N)C(=O)OCCOC", "note": "(configuration not stated)", "IC50": 15.7},
      {"smiles": "CCOC(=O)C1CCN(C(c2cccnc2)c2c(NC(=O)c3ccco3)sc(C)c2C)CC1", "note": "(configuration not stated)", "IC50": 13.6},
      {"smiles": "CNc1ccc(C(O)(C(F)(F)F)C(F)(F)F)cc1C(O)(C(F)(F)F)C(F)(F)F", "IC50": 6.95},
      {"smiles": "Cc1cc(N2CCCCC2)nc(SCc2ccc(C#N)cc2)n1", "IC50": 12.1},
      {"smiles": "COC(=O)C1=C(C)N(C)C(C)=C(C(=O)OC)C1c1ccc(F)c(Br)c1", "IC50": 20},
      {"smiles": "O=C(Nc1nc(-c2ccccn2)cs1)C1COc2ccccc2O1", "note": "(configuration not stated)", "IC50": 0.97},
      {"smiles": "C=CCN(CC=C)S(=O)(=O)c1ccc2nc(NC(=O)C(C)C)sc2c1", "IC50": 6.66},
      {"smiles": "O=C(NC1CCCCC1)c1sc(=S)n2c1[nH]c(=O)c1ccccc12", "IC50": 0.83},
      {"smiles": "COc1cc(-c2nc(-c3cccc(C)c3)no2)cc(OC)c1OC", "IC50": 12.2},
      {"smiles": "Brc1ccc(CSc2nnc(-c3cnccn3)n2Cc2ccco2)cc1", "IC50": 63.4},
      {"smiles": "Fc1cccc(-c2cc3nc4c(c(N5CCOCC5)n3n2)CCCC4)c1", "IC50": 18.4}
    ]}
  ]
}
